Published values gathered from unrelated publications.
Lines come from different studies, so protocols differ.
Organism: Escherichia coli
Read-out: microbial growth

Structure (SMILES) | test | test system | setting | MIC
Cc1ccc2nc(-c3ccccc3Cl)[nH]c2c1 | broth dilution | ATCC25922 |  | 64 µg/mL
N=C(N)c1cccc(OCc2ccccc2COc2cccc(C(=N)N)c2)c1 | broth dilution | BW25113 |  | > 200 µg/mL
CC(=O)Nc1ccc(C(=O)Nc2ccc(C(=O)N[C@@H](CC(N)=O)C(=O)Nc3ccc(C(=O)Nc4ccc(C(=O)Nc5ccc(C(=O)O)cc5)c(O)c4OC(C)C)cc3)cc2)cc1 |  | DSM1116 |  | 16 µg/mL
CCCCCCC#Cc1cncc(-c2nnc(SCc3ccc([N+](=O)[O-])cc3)n2C)c1 |  |  |  | ≥ 20 µg/mL
Cc1ccc2nc(-c3cc(Br)ccc3O)[nH]c2c1 | broth dilution | ATCC25922 |  | 64 µg/mL
C[C@@H](O)[C@H]1C(=O)N2C(C(=O)O)=C(S[C@@H]3CN[C@H](C(=O)N(C)C)C3)[C@H](C)[C@H]12 | broth dilution | KCTC1682 | 16 h | 0.5 µM
Cc1ccc2nc(-c3ccc(Cl)cc3)[nH]c2c1 | broth dilution | ATCC25922 |  | 256 µg/mL
Cc1c(CN(C)C(=O)/C=C/c2cnc3c(c2)CC(NC(=O)OC(C)(C)C)C(=O)N3)oc2ccccc12 (centres unmarked) | broth dilution | MG1655 | clinical isolate | > 32 µg/mL
Cc1cc(C(=O)Nc2ccc(C(=O)N[C@@H](CC(N)=O)C(=O)Nc3ccc(C(=O)Nc4ccc(C(=O)Nc5ccc(C(=O)O)cc5)c(O)c4OC(C)C)cc3)cc2)ccc1C#N |  | DSM1116 |  | 0.5 µg/mL
O=C(CCCCCCCC[P+](c1ccccc1)(c1ccccc1)c1ccccc1)Nc1cc(O)c(O)c(O)c1.[Br-] | broth dilution | ATCC25922 | 18 h | > 32 µg/mL
Cc1ccc(C)n1-c1ccc(-c2nnc(-c3ccc(Br)cc3)[nH]2)cc1 | broth dilution | ATCC10536 | 18 h | 125 µg/mL
N=C(N)c1ccc(OCc2cc(Br)cc(COc3ccc(C(=N)N)cc3)c2)cc1 | broth dilution | ATCC25922 |  | 100 µg/mL
CCCCCCC/C=C/C(=O)N1C(=O)/C(=C(\O)CCCC)C(=O)C1CC(C)C (centres unmarked) |  | K12, K12 |  | > 200 µg/mL
N=C(N)c1ccc(OCCCCCCCCCOc2ccc(C(=N)N)cc2)cc1 |  | BW25113 |  | 50 µg/mL
O=C1NN=C(N=Cc2ccc(O)c(O)c2)C1=NNn1c(-c2ccccc2)nc2ccccc2c1=O | broth dilution |  | 24 h | 53.5 µM
O=C(O)c1cn(C2CC2)c2cc(N3CCNCC3)c(F)cc2c1=O | broth dilution | ATCC25922 |  | 16 µg/mL
CC1(C)S[C@@H]2[C@H](NC(=O)[C@H](N)c3ccccc3)C(=O)N2[C@H]1C(=O)O | broth dilution | ATCC25922 |  | 8 µg/mL
CNC(C)C1CCC(N)C(OC2C(N)CC(N)C(OC3OCC(C)(O)C(NC)C3O)C2O)O1 (centres unmarked) | broth dilution | ATCC25922 |  | 0.5 µg/mL
CSc1ccc(-c2nc3ccccc3[nH]2)cc1 | broth dilution | ATCC25922 |  | 64 µg/mL
CC(C)Oc1c(NC(=O)c2ccc(NC(=O)[C@H](CC(N)=O)NC(=O)c3ccc(NC(=O)c4cc(=O)c(O)c[nH]4)cc3)cc2)ccc(C(=O)Nc2ccc(C(=O)O)cc2)c1O |  | DSM1116 |  | > 64 µg/mL
CN(C)c1ccc(-c2nc3ccccc3[nH]2)cc1 | broth dilution | ATCC25922 |  | 64 µg/mL
Cc1ccc(C)n1-c1ccc(-c2nnc(-c3ccc(N(C)C)cc3)[nH]2)cc1 | broth dilution | ATCC10536 | 18 h | 250 µg/mL

Structure (SMILES) | test | test system | setting | MIC
NC1CCCCc2c1[nH]c1cc(Cl)c(Cl)cc21 (centres unmarked) | broth dilution | ATCC25922 |  | 8 µg/mL
CCCCC(=O)N1C(=O)/C(=C(/C)O)C(=O)C1CC(C)C (centres unmarked) |  | K12, K12 |  | > 200 µg/mL
COc1c(C)c(OC(=O)c2ccc(C)cc2)c(C)c(O)c1C(=O)/C=C/c1ccccc1 | broth dilution | ATCC25922 |  | 5000 µg/mL
C/C(=C\c1ccc(O)cc1)C(=O)Nc1ccc(C(=O)N[C@@H](CC(N)=O)C(=O)Nc2ccc(C(=O)Nc3ccc(C(=O)Nc4ccc(C(=O)O)cc4)c(O)c3OC(C)C)cc2)cc1 |  | DSM1116 |  | 0.25 µg/mL
N=C(N)c1ccc(OCCC(CCOc2ccc(C(=N)N)cc2)c2ccccc2)cc1 (centres unmarked) | broth dilution | BW25113 |  | > 200 µg/mL
CCCCCCCCCC(=O)Oc1c(C)c(O)c(C(=O)/C=C/c2ccccc2)c(OC)c1C | broth dilution | ATCC25922 |  | 5000 µg/mL
N=C(N)c1ccc(OCc2ccc(-c3ccccc3)cc2COc2ccc(C(=N)N)cc2)cc1 | broth dilution | ATCC25922 |  | 200 µg/mL
Brc1ccc(NCc2ccc(Oc3ccccn3)cc2)cc1 |  |  |  | > 25 µg/mL
C[C@H]1[C@H](NC(=O)/C(=N\OC(C)(C)C(=O)O)c2csc(N)n2)C(=O)N1S(=O)(=O)O | agar dilution | ATCC25 |  | 0.06 µg/mL
O=C(CCc1cc(O)c(O)c(O)c1)NCCCCCCCC[P+](c1ccccc1)(c1ccccc1)c1ccccc1.[Br-] | broth dilution | ATCC25922 | 18 h | > 32 µg/mL
CC(C)Oc1c(NC(=O)c2ccc(NC(=O)[C@H](CC(N)=O)NC(=O)c3ccc(NC(=O)c4ccc([N+](=O)[O-])c5cccnc45)cc3)cc2)ccc(C(=O)Nc2ccc(C(=O)O)cc2)c1O |  | DSM1116 |  | 0.25 µg/mL
COc1cc(Cc2cnc(N)nc2N)cc(OC)c1OC | broth dilution |  | 24 h | > 32 µg/mL
CC(C)Oc1c(NC(=O)c2ccc(NC(=O)[C@H](CC(N)=O)NC(=O)c3ccc(NC(=O)c4ccc(C#N)c(F)c4)cc3)cc2)ccc(C(=O)Nc2ccc(C(=O)O)cc2)c1O |  | DSM1116 |  | 0.25 µg/mL
CCCCCCC/C=C/C(=O)N1C(=O)/C(=C(\O)c2ccccc2)C(=O)C1CC(C)C (centres unmarked) |  | K12, K12 |  | > 200 µg/mL
N=C(N)c1ccc(OCc2ccc3ccc(COc4ccc(C(=N)N)cc4)cc3c2)cc1 |  | BW25113 |  | ≥ 200 µg/mL
COc1ccc(-c2nc3ccc(C)cc3[nH]2)cc1O | broth dilution | ATCC25922 |  | 64 µg/mL
N=C(N)c1ccc(OCc2cccc(COc3ccc(C(=N)N)cc3)c2)cc1 | broth dilution | ATCC25922 |  | 200 µg/mL
CC1(C)S[C@@H]2[C@H](NC(=O)[C@H](N)c3ccccc3)C(=O)N2[C@H]1C(=O)O | broth dilution | ATCC25922 | 16 h | 0.3 µg/mL
Clc1ccc(NCc2ccc(Oc3ccccn3)cc2)cc1 |  |  |  | > 50 µg/mL
Cc1ccc2nc(-c3ccc(Cl)c(Cl)c3)[nH]c2c1 | broth dilution | ATCC25922 |  | 32 µg/mL
N=C(N)c1ccc(OCCCCCCCCOc2ccc(C(=N)N)cc2)cc1 | broth dilution | BW25113 |  | > 25 µg/mL
Cc1cc(C#N)ccc1C(=O)Nc1ccc(C(=O)N[C@@H](CC(N)=O)C(=O)Nc2ccc(C(=O)Nc3ccc(C(=O)Nc4ccc(C(=O)O)cc4)c(O)c3OC(C)C)cc2)cc1 |  | DSM1116 |  | 0.5 µg/mL
